# NPY Y1 blocker = antagonists of human neuropeptide Y receptor Y1. P25929. HEK293-CNG Y1 cells, membrane potential fluorescence; NPY at EC95, then isoproterenol. inhibition, % at 3.6 µM. 200,000 compounds, 1% hits. AID 1040;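 active means inhibition above the campaign mean inhibition of all tested compounds plus 3 SD, cut at about 20% in these data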;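 further: 0% = DMSO wells given NPY plus isoproterenol and 100% = isoproterenol alone without NPY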
# Target sequence (P25929 whole entry, looked up): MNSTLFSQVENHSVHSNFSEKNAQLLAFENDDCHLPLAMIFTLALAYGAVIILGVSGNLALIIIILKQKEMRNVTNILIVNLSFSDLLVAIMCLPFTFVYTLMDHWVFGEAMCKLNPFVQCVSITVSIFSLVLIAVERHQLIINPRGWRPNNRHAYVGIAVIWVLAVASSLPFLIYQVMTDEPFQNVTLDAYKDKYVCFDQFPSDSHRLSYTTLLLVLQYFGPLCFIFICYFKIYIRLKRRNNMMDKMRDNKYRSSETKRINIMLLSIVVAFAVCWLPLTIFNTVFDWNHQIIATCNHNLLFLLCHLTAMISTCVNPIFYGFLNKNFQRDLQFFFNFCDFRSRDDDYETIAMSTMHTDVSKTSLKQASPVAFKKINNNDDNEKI
#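 material = HEK293 cells with Y1 receptor plus CNG channel | also added = NPY 25 nM then isoproterenol 1 µM plus Ro 20-1724 25 µM | schedule = dye 3 h, compound 60 min room temperature, stimulation 45 min | measured by = membrane potential fluorescence | benchmarks = high control isoproterenol alone, low control NPY with isoproterenol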
# S1P4 ag = human S1P4 receptor agonism | O95977 | S1P4-expressing cell line, agonist reporter assay | activation, % at 4.98 µM | 220,000 compounds, 0.35% hits; in the data active means activation above about 11%;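 further: 0% = DMSO vehicle and 100% = reference agonist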
# NPY1 pot ag = potentiates or activates human NPY-Y1 receptor. activation, % at 3.6 µM. NPY-Y1 expressing cells, potentiator/agonist activation. AID 1304. P25929. 220,000 compounds, 0.37% hits; in the data active means activation above about 33%, passing the limit was not always enough;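 further: cells stimulated with NPY at EC10 then isoproterenol at EC100; 0% = low agonist plus stimulus and 100% = saturating agonist plus stimulus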
# NPY2 pot ag = human NPY-Y2 potentiation or agonism, primary screen | P49146 | cells expressing NPY-Y2, potentiator/agonist read-out | activation, % at 3.6 µM | 220,000 compounds, 0.45% hits | AID 1359; in the data active means activation above about 27%;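 further: cells stimulated with NPY near EC25 plus isoproterenol at EC100; 0% = vehicle plus submaximal agonist and 100% = vehicle plus saturating agonist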
# Target sequence (P49146 whole entry, looked up): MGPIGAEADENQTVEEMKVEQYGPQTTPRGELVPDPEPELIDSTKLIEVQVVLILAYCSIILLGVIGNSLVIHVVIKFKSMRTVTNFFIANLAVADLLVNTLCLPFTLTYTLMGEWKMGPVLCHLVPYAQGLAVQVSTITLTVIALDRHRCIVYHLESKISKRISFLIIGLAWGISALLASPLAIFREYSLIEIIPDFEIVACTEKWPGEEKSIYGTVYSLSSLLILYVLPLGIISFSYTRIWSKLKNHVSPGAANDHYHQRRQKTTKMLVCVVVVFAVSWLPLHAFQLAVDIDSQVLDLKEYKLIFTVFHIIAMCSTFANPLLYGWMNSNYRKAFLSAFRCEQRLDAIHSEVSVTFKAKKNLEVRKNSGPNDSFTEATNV
# NPY Y2 blocker = antagonists of human neuropeptide Y receptor Y2; P49146; NPY-Y2 expressing cells, antagonist mode; 140,000 compounds, 0.99% hits; inhibition, % at 2.7 µM; in the data active means inhibition above about 17%;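 further: 0% = vehicle with agonist challenge and 100% = reference antagonist with challenge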
# S1P4 antag = antagonists of human S1P4 receptor; O95977; S1P4-expressing cells, antagonist mode, reporter read-out; inhibition, % at 4.98 µM; 220,000 compounds, 0.26% hits; AID 1510; in the data active means inhibition above about 29%;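 further: 0% = wells stimulated with agonist and 100% = vehicle wells without agonist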
# NPY-Y2 confirm = confirmation of human NPY-Y2 receptor potentiators or agonists; shares compounds with NPY2 pot ag; cell-based NPY-Y2 potentiator/agonist assay; activation, % at 3.6 µM; 450 compounds, 20% hits; AID 1539; in the data active means activation above about 33%
# NPY-Y1 counter = potentiates or activates NPY-Y1, counter-screen for NPY-Y2 hits | shares compounds with NPY2 pot ag | Y1 HEK293-CNG cells, membrane potential fluorescence | activation, % at 3.6 µM | 450 compounds, 20% hits | AID 1651; in the data active means activation above about 45%;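 further: cells stimulated with submaximal NPY then isoproterenol with phosphodiesterase inhibitor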
# NPY-Y1 ag 2 = activates human NPY-Y1, counter-screen for NPY-Y2 potentiators | HEK293 Y1-CNGC, membrane potential fluorescence, agonism | activation, % at 3.6 µM | AID 1702 | shares compounds with NPY2 pot ag | 450 compounds, 37% hits;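 active means activation above the mean of DMSO-only control wells plus 3 SD, cut at about 18% in these data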;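 further: cells stimulated with 1 µM isoproterenol plus the PDE inhibitor Ro 20-1724; 0% = isoproterenol with DMSO and no NPY and 100% = 40 nM NPY; Y1 agonists lower the membrane potential dye signal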
# CNGC inh = cyclic nucleotide gated channel inhibition as counter-screen | HEK293-CNG parental, isoproterenol cAMP, membrane potential fluorescence | inhibition, % at 3.6 µM | AID 1703 | shares compounds with NPY2 pot ag | 450 compounds, 32% hits;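 active means inhibition above the control-well mean plus 3 SD of those wells, cut at about 22% in these data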;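 further: 0% = DMSO with isoproterenol and 100% = DMSO without isoproterenol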
# NPY-Y2 ag 2 = counter-screen for NPY-Y2 potentiators: agonists of human NPY-Y2; activation, % at 3.6 µM; shares compounds with NPY2 pot ag; 450 compounds, 56% hits; HEK293 Y2/CNGC cells, membrane potential fluorescence, agonist mode;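 active means activation above the mean of solvent-only control wells plus 3 SD, cut at about 10% in these data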;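 further: cells stimulated by isoproterenol with no NPY added so direct agonism is tested; 0% = DMSO with isoproterenol alone and 100% = NPY at EC100 plus isoproterenol; agonism lowers probe fluorescence through less cAMP and CNG channel opening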
# S1P4 agonist cf = confirmation of human S1P4 receptor agonists; shares compounds with S1P4 ag; S1P4 agonist cell-based reporter assay; activation, % at 4.98 µM; 740 compounds, 7% hits; AID 1523; in the data active means activation above about 12%;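 further: 0% = vehicle and 100% = full reference agonist response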
# S1P1 ag = activates human S1P1, counter-screen for S1P4 agonists. shares compounds with S1P4 ag. AID 1563. activation, % at 4.98 µM. S1P1 agonist cell-based assay, activation. 740 compounds, 4% hits; in the data active means activation above about 21%;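 further: 0% = vehicle wells and 100% = reference agonist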
# S1P4 antag cf = human S1P4 antagonism, confirmation; inhibition, % at 4.98 µM; 520 compounds, 71% hits; AID 1524; S1P4-expressing cell line, antagonist mode, reporter read-out; shares compounds with S1P4 antag; in the data active means inhibition above about 30%
# S1P1 antag = counter-screen for S1P4 antagonists: antagonists of human S1P1; shares compounds with S1P4 antag; cell-based S1P1 antagonist counterscreen, inhibition; inhibition, % at 4.98 µM; 520 compounds, 37% hits; AID 1564; in the data active means inhibition above about 40%;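 further: receptor stimulated with S1P near its EC80; 0% = agonist stimulated wells and 100% = vehicle only wells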
# The depositor's hits bear a star; . = no result shown. This is a sample that favours compounds with a hit; in the whole collection about 2.4% have one here.
SMILES,NPY Y1 blocker,S1P4 ag,NPY1 pot ag,NPY2 pot ag,NPY Y2 blocker,S1P4 antag,NPY-Y2 confirm,NPY-Y1 counter,NPY-Y1 ag 2,CNGC inh,NPY-Y2 ag 2,others
O=C(NCCc1ccccc1)C1CCCN1S(=O)(=O)c1ccccc1 (configuration not stated),2,-2,-14,-10,.,8,.,.,.,.,.,
COc1cc(C2CC(=O)N(c3ccc(C)cc3)C(=O)C2)cc(OC)c1OC,.,-1,-5,-15,.,6,.,.,.,.,.,
O=C(N/N=C/c1cccc2cccnc12)c1ccccc1O,.,-2,36,38*,.,32*,22,26,15,6,12*,S1P4 antag cf=101*;S1P1 antag=79*
NS(=O)(=O)c1ccc(CCNC(=O)CCCC2=NS(=O)(=O)c3ccccc3N2)cc1,6,17*,4,1,2,-5,.,.,.,.,.,S1P4 agonist cf=-1;S1P1 ag=-2
CCc1nc2sc(C(C)=O)c(N)c2c2c1CCCC2,.,0,6,-17,.,7,.,.,.,.,.,
O=C(c1ccc(CNS(=O)(=O)c2ccccc2)cc1)N1CCN(Cc2ccccc2)CC1,-7,-3,32,27*,2,-10,-5,-9,-15,1,-1,
CCCn1c(=N)c(C(=O)NCc2ccc3c(c2)OCO3)cc2c(=O)n3cccc(C)c3nc21,5,2,7,-17,2,-19,.,.,.,.,.,
CC(=O)N1CCN(Cc2nc3cc(NC(=O)c4ccc(F)cc4)ccc3n2C)CC1,0,-2,-8,1,.,8,.,.,.,.,.,
Cn1cccc1C(=O)NC(=O)COC(=O)CNC(=O)CNC(=O)c1ccc(Cl)cc1Cl,-5,22*,-2,-9,.,-4,.,.,.,.,.,S1P4 agonist cf=-2;S1P1 ag=8
COc1ccc(C2=NOC(C(=O)NC(C)(C)C)C2)cc1 (configuration not stated),0,23*,13,-32,-1,-16,.,.,.,.,.,S1P4 agonist cf=-2;S1P1 ag=-9
O=C1C2CCCCC2C(=O)N1Cc1ccccc1 (configuration not stated),-1,2,5,-9,.,-26,.,.,.,.,.,
Cn1ccc(/C=N/N=C2/NC(=O)CS2)n1,.,0,-4,11,.,-1,.,.,.,.,.,
CCOC(=O)N/N=C(\CCC(=O)O)c1cccs1,.,0,16,4,.,7,.,.,.,.,.,
CC(C)c1ccc(S(=O)(=O)c2n[nH]n3c2nc(=O)c2ccccc23)cc1,4,0,-11,0,13,-9,.,.,.,.,.,
COc1ccc(/C=N/Nc2nc(N3CCCC3)nc(N3CCCC3)n2)cc1,8,0,-5,-4,-2,-26,.,.,.,.,.,
CC(C)C(=O)Nc1ccc(N2CCN(c3ccc(F)cc3)CC2)cc1,16,3,-2,31*,.,-16,1,13,3,4,-3,
COc1ccc(/C=C/C(=O)c2c(O)ccc3c(C)cc(=O)oc23)cc1,1,0,33,64*,7,0,-18,-30,-32,-23,-14,
Cn1c2c(c(=O)n(C)c1=O)C(C(F)(F)F)(C(F)(F)F)N=C(c1ccc(Cl)cc1)N2,8,1,33,49*,7,51*,4,-23,-24,-6,-5,S1P4 antag cf=21;S1P1 antag=-19
CC(=O)N(Cc1ccc(F)cc1)C1=C(NCc2ccccc2)C(=O)c2ccccc2C1=O,3,1,-7,38*,2,-5,16,10,1,13,10*,
NS(=O)(=O)c1ccc(NC(=O)COC(=O)COc2ccc(Br)cc2)cc1,.,1,-4,-13,.,-13,.,.,.,.,.,
Cc1cc(C)n2nc(/C(C#N)=C/c3ccccn3)c(C#N)c2n1,-3,3,3,-3,.,-11,.,.,.,.,.,
C=CCN1C(=O)/C(=C/c2ccc(OC(C)=O)c(OCC)c2[N+](=O)[O-])SC1=S,4,1,10,36*,.,-11,14,-5,5,2,12*,
CC(C)(C)n1nnnc1C(c1cccc(C#N)c1)N1CCCc2ccccc21 (configuration not stated),16,-1,14,27*,6,-13,4,1,-1,7,10,
Brc1cc2c(cc1/C=N/Nc1nc(N3CCCCC3)nc(N3CCCCC3)n1)OCO2,8,-3,-19,-16,.,-10,.,.,.,.,.,
Cc1ccc(Nc2nc(N)c([N+](=O)[O-])c(N3CCOCC3)n2)cc1,-4,0,-5,2,3,-18,.,.,.,.,.,
SMILES,NPY Y1 blocker,S1P4 ag,NPY1 pot ag,NPY2 pot ag,NPY Y2 blocker,S1P4 antag,NPY-Y2 confirm,NPY-Y1 counter,NPY-Y1 ag 2,CNGC inh,NPY-Y2 ag 2,others
COc1ccc(N2CCN(CC(O)COc3ccccc3[N+](=O)[O-])CC2)cc1 (configuration not stated),0,4,39,37*,2,-21,32,31,49*,7,34*,
O=[N+]([O-])c1ccccc1Sc1nccn1Cc1ccccc1,-2,-2,9,13,-1,-19,.,.,.,.,.,
CCN(CC)C(=O)Cn1c(=O)n(CCCCCC(=O)Nc2ccccc2)c(=O)c2sccc21,2,12*,14,10,1,-7,.,.,.,.,.,S1P4 agonist cf=-2;S1P1 ag=-2
O=C(Nc1ccccc1)Nc1ncc([N+](=O)[O-])s1,3,1,21,31*,.,-6,13,-12,-11,8,-3,
O=C(O)CSc1nnc(-c2cccc(S(=O)(=O)N3CCOCC3)c2)n1-c1cccc(Cl)c1,.,15*,-2,-18,.,-2,.,.,.,.,.,S1P4 agonist cf=0;S1P1 ag=1
OC(COc1ccccc1)CN1CCCCCC1 (configuration not stated),12,-1,9,-7,.,-13,.,.,.,.,.,
COc1cc([N+](=O)[O-])cc2sc(NC(C)=O)nc12,.,3,26,29,.,2,.,.,.,.,.,
Cc1sc(-c2ccccn2)nc1OC(=O)c1ccc(F)cc1F,-4,4,26,37*,.,-3,7,11,14,-3,18*,
